Source: paper PMC4230422 (Journal of Experimental & Clinical Cancer Research : CR, 2014)
One block for each molecule: values may come before it.

What was measured:
VM-CUB1 [1] = assay: CellTiter-Glo ATP cell viability assay, VM-CUB1; format: cell-based, human; details: VM-CUB1, 72 h of HDAC8 inhibitor treatment
Method in brief: (§1)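 UCCs kept in DMEM GlutaMAX-I plus 10% FCS at 37°C, 5% CO2. Cells seeded in 96-well plates and grown 24 h, then given one treatment at the indicated inhibitor concentrations (10 mM DMSO stock) or DMSO for 72 h. Viable cells read as total cellular ATP by CellTiter-Glo luminescence. IC50 and dose-response curves fitted by non-linear regression.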

SW-1710 [2] = assay: CellTiter-Glo ATP cell viability assay, SW-1710; format: cell-based, human; details: SW-1710, 72 h of HDAC8 inhibitor treatment
Method in brief: as §1

RT-112 [3] = assay: CellTiter-Glo ATP cell viability assay, RT-112; format: cell-based, human; details: RT-112, 72 h of HDAC8 inhibitor treatment
Method in brief: as §1

639-V [4] = assay: CellTiter-Glo ATP cell viability assay, 639-V; format: cell-based, human; details: 72 h of HDAC8 inhibitor treatment
Method in brief: as §1

UM-UC-3 [5] = assay: CellTiter-Glo ATP cell viability assay, UM-UC-3; format: cell-based, human; details: UM-UC-3, 72 h of HDAC8 inhibitor treatment
Method in brief: as §1

[6] = system: Normal Uroepithelial Control; assay: CellTiter-Glo ATP cell viability assay, normal uroepithelial control; format: cell-based, human; details: 72 h of HDAC8 inhibitor treatment
Method in brief: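 Normal urothelial cells isolated from ureters after nephrectomy, grown in keratinocyte serum-free medium with 0.25 ng/ml EGF and 12.5 μg/ml bovine pituitary extract. Seeded in 96-well plates for 24 h, then treated once with the indicated inhibitor concentrations (10 mM DMSO stock) or DMSO for 72 h. Read by CellTiter-Glo total-ATP luminescence. IC50 from non-linear regression.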

VM-CUB1 [7] = assay: Colony forming assay, VM-CUB1; format: cell-based, human; details: VM-CUB1, 72 h treatment at IC50 concentrations
Method in brief: (§2)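 After a single 72 h inhibitor or DMSO treatment, cells were replated at 500 to 1,000 cells per well in 6-well plates and grown 10 days. Then PBS-washed, fixed briefly in 50% methanol and 10 min in 100% methanol, and Giemsa-stained. Colony number and size measured by image analysis against the DMSO control.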

[8] = system: urothelial cancer cell lines (UCCs); assay: CellTiter-Glo ATP cell viability assay, urothelial cancer cell line panel; format: cell-based, human; details: 72 h inhibitor treatment
Method in brief: as §1

SW-1710 [9] = assay: Colony forming assay, SW-1710; format: cell-based, human; details: SW-1710, 72 h treatment at IC50 concentrations
Method in brief: as §2

RT-112 [10] = assay: Colony forming assay, RT-112; format: cell-based, human; details: RT-112, 72 h treatment at IC50 concentrations
Method in brief: as §2

639-V [11] = assay: Colony forming assay, 639-V; format: cell-based, human; details: 72 h treatment at IC50 concentrations
Method in brief: as §2

UM-UC-3 [12] = assay: Colony forming assay, UM-UC-3; format: cell-based, human; details: UM-UC-3, 72 h treatment at IC50 concentrations
Method in brief: as §2

VM-CUB1 [13] = assay: Wound healing migration assay, VM-CUB1; format: cell-based, human; details: VM-CUB1, IC50 concentrations, especially after 6 - 12 h
UM-UC-3 [14] = assay: Wound healing migration assay, UM-UC-3; format: cell-based, human; details: UM-UC-3, IC50 concentrations, especially after 6 - 12 h
[15] = system: thymidylate synthase (TS); assay: Western blot of thymidylate synthase in UCCs; format: cell-based, human; details: inhibitor IC50, 72 h
p21 = assay: Western blot of p21 in UCCs; format: cell-based, human
acetylated α-tubulin = assay: Western blot of acetylated α-tubulin in UCCs; format: cell-based, human; details: all cell lines, inhibitor IC50, 72 h
[16] = system: urothelial cancer cell lines (UCCs); assay: Cell cycle analysis by flow cytometry; format: cell-based, human; details: for G1-fraction / G2/M-arrest: VM-CUB1, SW-1710, 639-V and UM-UC-3 cells, inhibitor IC50, 72 h; for sub-G1 fraction: VM-CUB1 and SW-1710, inhibitor IC50, 72 h
Method in brief: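 UCCs grown in DMEM GlutaMAX-I with 10% FCS at 37°C and 5% CO2. One inhibitor dose was given 24 h after seeding (10 mM DMSO stock), with DMSO as solvent control and the pan-HDAC inhibitor SAHA (2.5 μM). After 72 h, attached and floating cells were stained in PI buffer (50 μg/ml PI, 0.1% sodium citrate, 0.1% Triton X-100) and run on flow cytometry. Sub-G1 counted as apoptotic.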

[17] = system: acetylated histone H3 and H4; assay: Western blot of histone H3 and H4 acetylation; format: cell-based, human; details: for H4 acetylation: 639-V, inhibitor IC50, 72 h
Method in brief: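 Histone acetylation checked after 72 h inhibitor or DMSO treatment. 1 μg of each sample run on 15% SDS-PAGE and transferred to PVDF. Probed for acetylated H3 (1:2,000), total H3 (1:1,000), acetylated H4 (1:1,000) and total H4 (1:500). Blocking in 5% milk/TBST, primary 1 h at room temperature or overnight at 4°C, HRP-conjugated secondaries.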

HDAC1, HDAC2 and HDAC3 = assay: Expression of other class I HDACs; format: cell-based, human; details: SW-1710 and VM-CUB1 cells, inhibitor IC50, 72 h, western blot
HDAC6 = details: in vitro; cited from earlier work
PARP = assay: Western blot of PARP cleavage in UCCs; format: cell-based, human; details: SW-1710, inhibitor IC50, 72 h
[18] = VM-CUB1, SW-1710 and UM-UC-3 cells
[19] = SW-1710 and 639-V, inhibitor IC50, 72 h

IC50 (SW-1710 [2]): ≥ 50 µM
SMILES: O=C(NO)c1cccc2ccccc12 [Compound 2, 1-napthohydroxamic acid, reference compound]
IC50 (VM-CUB1 [1]): ≥ 50 µM
IC50 (RT-112 [3]): ≥ 50 µM
IC50 (RT-112 [3]; listed as c2): > 50 µM
IC50 (639-V [4]): ≥ 50 µM
IC50 (UM-UC-3 [5]): ≥ 50 µM
IC50 [6]: ≥ 50 µM
clonogenic growth (VM-CUB1 [7]): inhibited clonogenicity

IC50 (SW-1710 [2]): 20.8 µM
SMILES: O=C(/C=C/Cc1cccc2ccccc12)NO [Compound 5, δ-naphtyl-trans 2-butenoil hydroxamic acid]
IC50 (VM-CUB1 [1]): 18.7 µM
IC50 (RT-112 [3]): 9.7 µM
IC50 (RT-112 [3]; listed as c5): ~9.7 µM
IC50 (639-V [4]): 12.6 µM
IC50 (UM-UC-3 [5]): 18.9 µM
IC50 [6]: 24.2 µM
viability of all UCCs [8]: significantly reduced
clonogenic growth (VM-CUB1 [7]): completely abolished
clonogenic growth (SW-1710 [9]): no effect
clonogenic growth (RT-112 [10]): moderate reduction of colony numbers
clonogenic growth (639-V [11]): moderate reduction of colony numbers
clonogenic growth (UM-UC-3 [12]): moderate reduction of colony numbers
wound healing (relative scratch size) vs DMSO control (VM-CUB1 [13]): clear difference
wound healing (relative scratch size) vs DMSO control (UM-UC-3 [14]): clear difference
expression of thymidylate synthase (TS) ([15]; 639-V and RT-112 cells): No effects
expression of thymidylate synthase (TS) [15, 18]: weakly reduced
p21 expression (p21; [19]): decreased
acetylated α-tubulin (acetylated α-tubulin; listed as c5): strong increase
G1-fraction [16]: significant decrease
G2/M-arrest [16]: indications of a G2/M-arrest
sub-G1 fraction [16]: significant increase
H4 acetylation [17]: slight increase
protein expression of HDAC1 and HDAC2/3 (HDAC1, HDAC2 and HDAC3): slightly reduced
inhibition of HDAC6 (HDAC6): do not inhibit HDAC6 efficiently

IC50 (SW-1710 [2]): 18.8 µM
SMILES: O=C(NO)c1ccc(-c2cccc3ccccc23)cc1 [Compound 6, 4-naphtyl-benzoil hydroxamic acid]
IC50 (VM-CUB1 [1]): 16 µM
IC50 (RT-112 [3]): 9.1 µM
IC50 (RT-112 [3]; listed as c6): ~9.1 µM
IC50 (639-V [4]): 18.6 µM
IC50 (UM-UC-3 [5]): 18.2 µM
IC50 [6]: 10.2 µM
viability of all UCCs [8]: significantly reduced
clonogenic growth (VM-CUB1 [7]): most efficient
clonogenic growth (SW-1710 [9]): active
clonogenic growth (RT-112 [10]): active
clonogenic growth (639-V [11]): most efficient
clonogenic growth (UM-UC-3 [12]): most efficient
wound healing (relative scratch size) vs DMSO control (VM-CUB1 [13]): clear difference
wound healing (relative scratch size) vs DMSO control (UM-UC-3 [14]): clear difference
expression of thymidylate synthase (TS) ([15]; 639-V and RT-112 cells): No effects
expression of thymidylate synthase (TS) [15, 18]: weakly reduced
cleavage of PARP (PARP): Increased cleavage of PARP
p21 expression (p21; [19]): decreased
p21 expression (p21; UM-UC-3, inhibitor IC50, 72 h): decreased
acetylated α-tubulin (acetylated α-tubulin; listed as c6): strong increase
G1-fraction [16]: significant decrease
G2/M-arrest [16]: indications of a G2/M-arrest
sub-G1 fraction [16]: significant increase
H4 acetylation [17]: slight increase
protein expression of HDAC1 and HDAC2/3 (HDAC1, HDAC2 and HDAC3): slightly reduced
inhibition of HDAC6 (HDAC6): do not inhibit HDAC6 efficiently

SMILES: O=C(CCCCCCC(=O)Nc1ccccc1)NO [SAHA, suberoylanilide hydroxamic acid, reference compound]
histone H3 or H4 acetylation ([17]; SAHA control): led to a change
